Experimental data reported in ChEMBL document CHEMBL4390691, “Discovery of 1,3-dihydro-2H-imidazo[4,5-c]quinolin-2-ones based novel, potent and PI3Kδ selective inhibitors” (Bioorg Med Chem Lett, 2019).

Tests used:
[1] = target: Phosphatidylinositol 4,5-bisphosphate 3-kinase catalytic subunit alpha isoform (Homo sapiens, UniProt P42336); assay: Inhibition of human PI3Kalpha using PIP2 as substrate after 1 hr
[2] = target: Phosphatidylinositol 4,5-bisphosphate 3-kinase catalytic subunit beta isoform (Homo sapiens, UniProt P42338); assay: Inhibition of human PI3Kbeta using PIP2 as substrate after 1 hr
Chain of Phosphatidylinositol 4,5-bisphosphate 3-kinase catalytic subunit beta isoform (P42338 whole entry, canonical isoform): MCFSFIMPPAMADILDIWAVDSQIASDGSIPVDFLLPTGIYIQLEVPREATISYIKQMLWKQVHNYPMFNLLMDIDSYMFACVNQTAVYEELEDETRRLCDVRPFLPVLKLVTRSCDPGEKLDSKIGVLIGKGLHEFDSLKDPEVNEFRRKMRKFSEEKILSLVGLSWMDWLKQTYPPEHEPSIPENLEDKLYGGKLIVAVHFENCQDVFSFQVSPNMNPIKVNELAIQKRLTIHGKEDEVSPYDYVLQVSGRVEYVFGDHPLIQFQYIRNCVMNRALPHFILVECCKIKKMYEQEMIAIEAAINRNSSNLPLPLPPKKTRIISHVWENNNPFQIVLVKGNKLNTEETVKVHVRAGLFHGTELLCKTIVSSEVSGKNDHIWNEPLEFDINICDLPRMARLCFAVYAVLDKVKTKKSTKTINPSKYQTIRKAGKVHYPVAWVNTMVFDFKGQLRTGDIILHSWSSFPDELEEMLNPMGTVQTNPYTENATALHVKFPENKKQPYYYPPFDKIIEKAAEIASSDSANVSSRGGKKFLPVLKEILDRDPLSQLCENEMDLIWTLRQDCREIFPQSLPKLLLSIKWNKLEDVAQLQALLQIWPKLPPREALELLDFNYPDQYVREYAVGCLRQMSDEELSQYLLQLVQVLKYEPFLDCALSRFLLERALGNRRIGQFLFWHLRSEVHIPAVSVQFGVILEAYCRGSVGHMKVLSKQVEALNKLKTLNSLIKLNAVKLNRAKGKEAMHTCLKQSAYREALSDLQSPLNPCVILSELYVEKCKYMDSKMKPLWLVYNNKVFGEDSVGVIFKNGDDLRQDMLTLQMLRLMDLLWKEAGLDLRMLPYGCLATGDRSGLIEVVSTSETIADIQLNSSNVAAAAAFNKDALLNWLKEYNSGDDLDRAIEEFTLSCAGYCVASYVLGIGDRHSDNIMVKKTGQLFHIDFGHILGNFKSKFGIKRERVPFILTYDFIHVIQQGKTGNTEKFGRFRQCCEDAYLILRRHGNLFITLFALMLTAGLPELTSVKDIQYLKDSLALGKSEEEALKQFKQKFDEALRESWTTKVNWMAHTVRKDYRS

[3] = Clearance in C57BL/6J mouse at 1 mg/kg, iv measured up to 30 hrs by LC-MS/MS analysis; assay type: ADME, organism-based; conditions: in vivo
Summary of the method: (§1)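 Male C57BL/6J mice (n = 6) received single doses of 3 mg/kg po or 1 mg/kg iv. Plasma concentrations were measured by LC-MS. Values are mean ± SD. Oral bioavailability (%F) was calculated from the ratio to iv AUC.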

[4] = Oral bioavailability in C57BL/6J mouse at 3 mg/kg measured up to 30 hrs by LC-MS/MS analysis; assay type: ADME, organism-based; conditions: in vivo; summary of the method: as §1
[5] = target: Phosphatidylinositol 4,5-bisphosphate 3-kinase catalytic subunit gamma isoform (Homo sapiens, UniProt P48736); assay: Inhibition of human PI3Kgamma using PIP2 as substrate after 1 hr
Chain of Phosphatidylinositol 4,5-bisphosphate 3-kinase catalytic subunit gamma isoform (P48736 whole entry, canonical isoform): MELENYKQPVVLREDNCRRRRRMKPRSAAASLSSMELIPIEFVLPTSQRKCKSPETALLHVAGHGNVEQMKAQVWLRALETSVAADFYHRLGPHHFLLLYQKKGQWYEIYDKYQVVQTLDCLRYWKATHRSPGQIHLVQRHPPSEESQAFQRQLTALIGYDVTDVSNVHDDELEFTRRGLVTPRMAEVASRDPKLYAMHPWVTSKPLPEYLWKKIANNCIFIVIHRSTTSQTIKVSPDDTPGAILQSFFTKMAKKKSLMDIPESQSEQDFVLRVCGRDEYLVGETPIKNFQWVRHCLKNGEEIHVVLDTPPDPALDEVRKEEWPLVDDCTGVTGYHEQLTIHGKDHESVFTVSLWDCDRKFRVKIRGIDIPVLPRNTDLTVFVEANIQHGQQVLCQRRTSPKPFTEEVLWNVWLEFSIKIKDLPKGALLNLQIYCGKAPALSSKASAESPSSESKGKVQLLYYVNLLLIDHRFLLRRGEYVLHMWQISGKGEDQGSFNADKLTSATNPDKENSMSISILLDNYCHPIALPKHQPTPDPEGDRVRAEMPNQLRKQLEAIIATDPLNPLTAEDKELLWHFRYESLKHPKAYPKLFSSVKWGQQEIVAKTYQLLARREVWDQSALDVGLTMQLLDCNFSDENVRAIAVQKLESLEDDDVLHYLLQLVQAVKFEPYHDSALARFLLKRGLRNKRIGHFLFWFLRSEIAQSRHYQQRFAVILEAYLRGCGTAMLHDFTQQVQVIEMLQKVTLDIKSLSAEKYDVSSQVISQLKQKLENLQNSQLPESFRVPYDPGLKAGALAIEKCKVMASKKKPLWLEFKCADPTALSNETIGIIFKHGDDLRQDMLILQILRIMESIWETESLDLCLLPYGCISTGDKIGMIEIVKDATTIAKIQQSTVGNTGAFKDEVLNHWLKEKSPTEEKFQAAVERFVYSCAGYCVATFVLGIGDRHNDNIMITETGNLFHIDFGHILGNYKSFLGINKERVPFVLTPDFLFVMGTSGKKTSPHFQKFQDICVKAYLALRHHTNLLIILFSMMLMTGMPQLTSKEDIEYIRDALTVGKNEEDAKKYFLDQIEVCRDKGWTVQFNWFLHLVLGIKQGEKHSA

[6] = Cmax in C57BL/6J mouse at 3 mg/kg, po measured up to 30 hrs by LC-MS/MS analysis; assay type: ADME, organism-based; set-up: dose 3 mg/kg, route oral; conditions: in vivo; summary of the method: as §1
[7] = AUC (0 to infinity) in C57BL/6J mouse 1 mg/kg, iv measured up to 30 hrs by LC-MS/MS analysis; assay type: ADME, organism-based; set-up: dose 1 mg/kg, time infinity, route intravenous; conditions: in vivo
Summary of the method: (§2)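 Single-dose PK in male C57BL/6J mice (n = 6), dosed 1 mg/kg iv or 3 mg/kg orally. Plasma drug levels were measured by LC-MS, and PK parameters (Tmax, Cmax, t1/2, Cl, AUC, %F) were derived. Values are given as mean ± SD. Oral bioavailability was calculated against the iv AUC.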

[8] = Tmax in C57BL/6J mouse at 3 mg/kg, po measured up to 30 hrs by LC-MS/MS analysis; assay type: ADME, organism-based; conditions: in vivo; summary of the method: as §1
[9] = AUC (0 to infinity) in C57BL/6J mouse 3 mg/kg, po measured up to 30 hrs by LC-MS/MS analysis; assay type: ADME, organism-based; set-up: dose 3 mg/kg, route oral, time infinity; conditions: in vivo; summary of the method: as §2
[10] = Half life in C57BL/6J mouse at 3 mg/kg, po measured up to 30 hrs by LC-MS/MS analysis; assay type: ADME, organism-based; conditions: in vivo; summary of the method: as §1
[11] = target: T1, Phosphatidylinositol 4,5-bisphosphate 3-kinase catalytic subunit delta isoform (Homo sapiens, UniProt O00329); assay: Inhibition of human PI3Kdelta using PIP2 as substrate after 1 hr
T1 sequence (O00329 whole entry): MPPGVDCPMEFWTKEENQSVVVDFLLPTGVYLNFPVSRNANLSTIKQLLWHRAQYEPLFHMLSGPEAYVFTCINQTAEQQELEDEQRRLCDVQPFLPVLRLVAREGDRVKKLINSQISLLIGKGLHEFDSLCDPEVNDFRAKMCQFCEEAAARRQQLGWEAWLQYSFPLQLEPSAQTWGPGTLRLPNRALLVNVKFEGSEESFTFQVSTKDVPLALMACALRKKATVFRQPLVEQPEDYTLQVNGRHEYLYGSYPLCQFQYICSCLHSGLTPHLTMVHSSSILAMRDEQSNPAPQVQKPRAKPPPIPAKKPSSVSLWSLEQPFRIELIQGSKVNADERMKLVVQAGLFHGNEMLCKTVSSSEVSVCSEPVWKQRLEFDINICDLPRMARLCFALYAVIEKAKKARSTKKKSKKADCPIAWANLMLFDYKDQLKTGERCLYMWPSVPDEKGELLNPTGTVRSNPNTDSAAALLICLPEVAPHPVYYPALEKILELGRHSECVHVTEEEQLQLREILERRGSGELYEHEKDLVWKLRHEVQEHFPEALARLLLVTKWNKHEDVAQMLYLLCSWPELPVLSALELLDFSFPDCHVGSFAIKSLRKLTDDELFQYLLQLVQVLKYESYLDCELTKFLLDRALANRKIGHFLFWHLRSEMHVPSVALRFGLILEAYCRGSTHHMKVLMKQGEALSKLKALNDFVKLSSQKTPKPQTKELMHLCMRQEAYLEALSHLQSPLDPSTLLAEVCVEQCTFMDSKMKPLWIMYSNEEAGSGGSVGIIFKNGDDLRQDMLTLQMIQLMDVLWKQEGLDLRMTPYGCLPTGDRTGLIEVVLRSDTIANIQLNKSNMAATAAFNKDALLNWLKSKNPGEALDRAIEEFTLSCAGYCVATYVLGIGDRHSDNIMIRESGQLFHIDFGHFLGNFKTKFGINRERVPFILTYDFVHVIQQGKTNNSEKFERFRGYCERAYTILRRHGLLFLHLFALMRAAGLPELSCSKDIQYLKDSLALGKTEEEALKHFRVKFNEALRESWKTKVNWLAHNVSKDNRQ

[12] = target: Serine/threonine-protein kinase mTOR (Homo sapiens, UniProt P42345); assay: Inhibition of mTOR (unknown origin) assessed as reduction in p70S6K phosphorylation

Chain of Phosphatidylinositol 4,5-bisphosphate 3-kinase catalytic subunit alpha isoform (P42336 whole entry, looked up, canonical isoform): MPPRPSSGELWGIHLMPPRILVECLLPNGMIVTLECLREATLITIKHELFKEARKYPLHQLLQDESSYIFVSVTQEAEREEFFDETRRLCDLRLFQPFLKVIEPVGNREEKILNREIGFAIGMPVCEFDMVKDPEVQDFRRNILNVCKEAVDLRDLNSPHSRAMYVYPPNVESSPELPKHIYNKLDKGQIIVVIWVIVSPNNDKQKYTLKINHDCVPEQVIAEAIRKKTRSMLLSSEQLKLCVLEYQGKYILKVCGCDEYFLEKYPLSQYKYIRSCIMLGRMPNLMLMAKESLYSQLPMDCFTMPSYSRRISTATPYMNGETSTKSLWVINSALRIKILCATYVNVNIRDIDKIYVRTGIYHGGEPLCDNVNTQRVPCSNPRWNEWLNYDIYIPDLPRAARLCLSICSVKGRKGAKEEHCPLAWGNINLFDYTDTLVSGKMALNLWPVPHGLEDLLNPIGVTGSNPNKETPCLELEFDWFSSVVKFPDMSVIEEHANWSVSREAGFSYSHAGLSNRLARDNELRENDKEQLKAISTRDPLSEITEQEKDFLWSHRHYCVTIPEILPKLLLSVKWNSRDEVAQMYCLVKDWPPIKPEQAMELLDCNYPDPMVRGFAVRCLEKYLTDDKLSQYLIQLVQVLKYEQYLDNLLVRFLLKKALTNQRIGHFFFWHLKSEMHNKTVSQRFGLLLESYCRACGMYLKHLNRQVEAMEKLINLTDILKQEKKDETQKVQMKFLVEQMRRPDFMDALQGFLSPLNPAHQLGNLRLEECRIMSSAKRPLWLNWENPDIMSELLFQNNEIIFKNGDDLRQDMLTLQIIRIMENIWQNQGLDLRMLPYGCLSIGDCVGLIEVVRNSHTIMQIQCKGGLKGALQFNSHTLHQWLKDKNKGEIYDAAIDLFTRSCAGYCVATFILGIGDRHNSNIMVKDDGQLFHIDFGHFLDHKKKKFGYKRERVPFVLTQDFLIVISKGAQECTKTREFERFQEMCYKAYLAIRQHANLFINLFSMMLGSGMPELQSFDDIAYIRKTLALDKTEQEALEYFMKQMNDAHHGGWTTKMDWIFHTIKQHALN

IC50 [1] [µM] | IC50 [2] [µM] | clearance [3] [mL/min/kg] | bioavailability [4] [%] | IC50 [5] [µM] | Cmax [6] [ng/mL] | AUC [7] [ng·h/mL] | Tmax [8] [h] | AUC [9] [ng·h/mL] | half-life [10] [h] | IC50 [11] [µM] | IC50 [12] [µM] | Structure (SMILES)
0.421 | 0.342 | 22.9 | 14.8 | 0.038 | 128 | 743 | 0.38 | 329 | 2.31 | 0.0095 | 0.676 | COc1ccc(Cn2c(=O)n(C)c3c4cc(-c5cnc6ccccc6c5)ccc4ncc32)cc1
 |  |  |  |  |  |  |  |  |  | 0.0114 |  | COc1ccc(Cn2c(=O)n(C)c3c4cc(-c5ccc(OC)nc5)ccc4ncc32)cc1
 |  |  |  |  |  |  |  |  |  | 0.0294 |  | COc1ccc(Cn2c(=O)n(C)c3c4cc(-c5ccccc5)ccc4ncc32)cc1
